Laboratory results taken from ChEMBL document CHEMBL1126195, “A new, general synthetic route to multidentate N,S ligands for use in technetium-99m radiopharmaceuticals. Preparation of diamido disulfur, diamino dithiol, and tripodal N3S3 prototypes. Comparative biodistributions of [99mTcvO-DADS]- analogues which contain 5,5,5- and 5,7,5-membered chelate ring …” (J Med Chem, 1992).

How the values were obtained:
[1] = species: Rattus norvegicus; assay: Biodistribution was reported in rat blood after 1 min.; assay type: ADME, organism-based; conditions: in vivo
Outline: (§1)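 Female Sprague-Dawley rats (~200 g average, n = 3 per time point) were anesthetized with Metofane. They received 0.2 mL of 99mTc complex (50 µCi) by jugular vein injection. Rats were killed by cervical dislocation at early times or CO2 at later times. Blood (1 mL), brain, heart, a liver sample and one kidney were weighed and gamma-counted (100-150 keV) against standards. Values are average % injected dose/organ.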

[2] = species: Rattus norvegicus; assay: Biodistribution was reported in rat brain after 1 min.; assay type: ADME, organism-based; conditions: in vivo; outline: as §1
[3] = species: Rattus norvegicus; assay: Biodistribution was reported in rat liver after 30 min.; assay type: ADME, organism-based; conditions: in vivo, 0.5 h; outline: as §1
[4] = species: Rattus norvegicus; assay: Biodistribution was reported in rat kidney after 30 min.; assay type: ADME, organism-based; conditions: in vivo, 0.5 h; outline: as §1
[5] = species: Rattus norvegicus; assay: Biodistribution was reported in rat heart after 1 min.; assay type: ADME, organism-based; conditions: in vivo; outline: as §1
[6] = species: Rattus norvegicus; assay: Biodistribution was reported in rat blood after 30 min.; assay type: ADME, organism-based; conditions: in vivo, 0.5 h; outline: as §1
[7] = species: Rattus norvegicus; assay: Biodistribution was reported in rat kidney after 15 min.; assay type: ADME, organism-based; conditions: in vivo, 0.25 h; outline: as §1
[8] = species: Rattus norvegicus; assay: Biodistribution was reported in rat blood after 60 min.; assay type: ADME, organism-based; conditions: in vivo, 1 h; outline: as §1
[9] = species: Rattus norvegicus; assay: Biodistribution was reported in rat liver after 15 min.; assay type: ADME, organism-based; conditions: in vivo, 0.25 h; outline: as §1
[10] = species: Rattus norvegicus; assay: Biodistribution was reported in rat brain after 15 min.; assay type: ADME, organism-based; conditions: in vivo, 0.25 h; outline: as §1
[11] = species: Rattus norvegicus; assay: Biodistribution was reported in rat kidney after 60 min.; assay type: ADME, organism-based; conditions: in vivo, 1 h; outline: as §1
[12] = species: Rattus norvegicus; assay: Biodistribution was reported in rat brain after 5 min.; assay type: ADME, organism-based; conditions: in vivo; outline: as §1
[13] = species: Rattus norvegicus; assay: Biodistribution was reported in rat kidney after 5 min.; assay type: ADME, organism-based; conditions: in vivo; outline: as §1
[14] = species: Rattus norvegicus; assay: Biodistribution was reported in rat heart after 5 min.; assay type: ADME, organism-based; conditions: in vivo; outline: as §1
[15] = species: Rattus norvegicus; assay: Biodistribution was reported in rat heart after 60 min.; assay type: ADME, organism-based; conditions: in vivo, 1 h; outline: as §1
[16] = species: Rattus norvegicus; assay: Biodistribution was reported in rat brain after 60 min.; assay type: ADME, organism-based; conditions: in vivo, 1 h; outline: as §1
[17] = species: Rattus norvegicus; assay: Biodistribution was reported in rat kidney after 1 min.; assay type: ADME, organism-based; conditions: in vivo; outline: as §1
[18] = species: Rattus norvegicus; assay: Biodistribution was reported in rat liver after 5 min.; conditions: in vivo
[19] = species: Rattus norvegicus; assay: Biodistribution was reported in rat liver after 1 min.; assay type: ADME, organism-based; conditions: in vivo; outline: as §1
[20] = species: Rattus norvegicus; assay: Biodistribution was reported in rat heart after 15 min.; assay type: ADME, organism-based; conditions: in vivo, 0.25 h; outline: as §1
[21] = species: Rattus norvegicus; assay: Biodistribution was reported in rat blood after 5 min.; assay type: ADME, organism-based; conditions: in vivo; outline: as §1
[22] = species: Rattus norvegicus; assay: Biodistribution was reported in rat liver after 60 min.; assay type: ADME, organism-based; conditions: in vivo, 1 h; outline: as §1
[23] = species: Rattus norvegicus; assay: Biodistribution was reported in rat blood after 15 min.; assay type: ADME, organism-based; conditions: in vivo, 0.25 h; outline: as §1
[24] = species: Rattus norvegicus; assay: Biodistribution was reported in rat brain after 30 min.; assay type: ADME, organism-based; conditions: in vivo, 0.5 h; outline: as §1
[25] = species: Rattus norvegicus; assay: Biodistribution was reported in rat heart after 30 min.; assay type: ADME, organism-based; conditions: in vivo, 0.5 h; outline: as §1

Dose/organ [1] [%]	Dose/organ [2] [%]	Dose/organ [3] [%]	Dose/organ [4] [%]	Dose/organ [5] [%]	Dose/organ [6] [%]	Dose/organ [7] [%]	Dose/organ [8] [%]	Dose/organ [9] [%]	Dose/organ [10] [%]	Dose/organ [11] [%]	Dose/organ [12] [%]	Dose/organ [13] [%]	Dose/organ [14] [%]	Dose/organ [15] [%]	Dose/organ [16] [%]	Dose/organ [17] [%]	Dose/organ [18] [%]	Dose/organ [19] [%]	Dose/organ [20] [%]	SMILES	other results
24.64	0.05	61.12	1	0.17	2.52	1.2	2.1	71.36	0.01	0.92	0.01	1.6	0.1	0.03	0	2.2	61.6	66.32	0.1	O=C(CSC(=O)c1ccccc1)NCC(c1ccccc1)C(CNC(=O)CSC(=O)c1ccccc1)c1ccccc1 (stereo not given)	Dose/organ [21]: 5.18%; Dose/organ [22]: 47.68%; Dose/organ [23]: 3.64%; Dose/organ [24]: 0.01%; Dose/organ [25]: 0.04%
31.08	0.06	0.88	1.92	0.38	0.98	5.04	0.56	3.84	0.01	1.14	0.03	5.4	0.18	0.01	0	16.5	6.96	17.44	0.08	O=C(CSC(=O)c1ccccc1)NCCCCNC(=O)CSC(=O)c1ccccc1	Dose/organ [21]: 9.52%; Dose/organ [22]: 0.56%; Dose/organ [23]: 4.62%; Dose/organ [24]: 0%; Dose/organ [25]: 0.02%
